In series [1] the test system is Staphylococcus aureus. The series is described as follows: Compound was evaluated for its minimum inhibitory concentration against Staphylococcus aureus in presence of 10% serum. It is filed as functional. In a few lines: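 MIC against S. aureus strain 011HT3 (no particular resistance phenotype) in medium containing serum proteins; 2-fold broth microdilution, read after 24-h incubation.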

Series [2] in a line: pKa value was determined. It is filed as physicochemical.
In series [3] the test system is Staphylococcus aureus. The series is described as follows: Compound was evaluated for its minimum inhibitory concentration against Staphylococcus aureus. It is filed as functional. The essentials:
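MIC by 2-fold broth microdilution, read after 24-h incubation; S. aureus strain 011HT3, no particular resistance phenotype.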

The next series has as its target DNA gyrase (Escherichia coli, UniProt P0AES4+P0AES6). The series can be described thus: Inhibitory activity against Escherichia coli DNA gyrase. The format is protein-complex assay.

Converted amounts (≈) assume the structure as drawn.

`CO[C@@H]1[C@@H](OC(=O)c2ccc(C)[nH]2)[C@@H](O)[C@H](Oc2ccc3c(N4CCC(N(C)C)CC4)cc(=O)oc3c2C)OC1(C)C`: the results for the minimum inhibitory concentration (MIC) in the series on Staphylococcus aureus [1] and against Staphylococcus aureus [3] were 2.5 µg/mL and 2.5 µg/mL (≈ 4.28 µM), respectively. Further, in series [2], the pKa is 9. For the same compound, the IC50 on DNA gyrase is 480 nM.

`CCN1CCN(c2cc(=O)oc3c(C)c(O[C@@H]4OC(C)(C)[C@H](OC)[C@@H](OC(=O)c5ccc(C)[nH]5)[C@H]4O)ccc23)CC1`: the minimal inhibitory concentration (MIC) with Staphylococcus aureus [1] came out at 2.5 µg/mL; in the series with Staphylococcus aureus [3], 0.6 µg/mL (≈ 1.05 µM). The pKa in series [2] turned out to be 7.5. The compound also showed an IC50 against DNA gyrase of 439 nM.

Consider `CO[C@@H]1[C@@H](OC(=O)c2ccc(C)[nH]2)[C@@H](O)[C@H](Oc2ccc3c(N4CCNC(C)C4)cc(=O)oc3c2C)OC1(C)C` (some centres not stated), for which the figures for the MIC with Staphylococcus aureus [1] and with Staphylococcus aureus [3] were 2.5 µg/mL and 2.5 µg/mL (≈ 4.5 µM), respectively. In series [2], this compound returned a pKa of 8.3. The IC50 against DNA gyrase was 225 nM.

For `CO[C@@H]1[C@@H](OC(=O)c2ccc(C)[nH]2)[C@@H](O)[C@H](Oc2ccc3c(N(C)CCN(C)C)cc(=O)oc3c2C)OC1(C)C`, the MIC in the series on Staphylococcus aureus [1] amounted to 5 µg/mL; against Staphylococcus aureus [3], 5 µg/mL (≈ 8.97 µM). Further, in series [2], the pKa came out at 8.2. For the same compound, the midpoint of inhibition against DNA gyrase, the IC50, lay at 628 nM.

Consider `CO[C@@H]1[C@@H](OC(=O)c2ccc(C)[nH]2)[C@@H](O)[C@H](Oc2ccc3c(N4CCN(C)CC4)c(Cl)c(=O)oc3c2C)OC1(C)C`, for which the MIC in the series with Staphylococcus aureus [1] came out at 20 µg/mL; in the series on Staphylococcus aureus [3] it was 1.2 µg/mL (≈ 2.03 µM). Further, the pKa in series [2] was 7.4. For the same compound, at DNA gyrase, 847 nM corresponded to half-maximal inhibition (IC50).

As for `CO[C@@H]1[C@@H](OC(=O)c2ccc(C)[nH]2)[C@@H](O)[C@H](Oc2ccc3c(N4CC[N+](C)(C)CC4)cc(=O)oc3c2C)OC1(C)C`, the minimum inhibitory concentration (MIC) in the series with Staphylococcus aureus [1] and in the series with Staphylococcus aureus [3] was over 40 µg/mL each time. This compound had a half-maximal inhibitory concentration (IC50) against DNA gyrase of 245 nM.

In the case of `CO[C@@H]1[C@@H](OC(=O)c2ccc(C)[nH]2)[C@@H](O)[C@H](Oc2ccc3c(N4CCN(c5ccccn5)CC4)cc(=O)oc3c2C)OC1(C)C`, the minimal inhibitory concentration (MIC) with Staphylococcus aureus [1] was determined as 10 µg/mL; in the series with Staphylococcus aureus [3], 0.3 µg/mL (≈ 0.485 µM). The pKa in series [2] was determined as 5.5. On DNA gyrase, inhibition was half-maximal at 1780 nM (IC50).

For `CO[C@@H]1[C@@H](OC(N)=O)[C@@H](O)[C@H](Oc2ccc3c(O)c(NC(=O)c4ccc(O)c(CC=C(C)C)c4)c(=O)oc3c2C)OC1(C)C` [NOVOBIOCIN], the MIC in the series on Staphylococcus aureus [1] was 2.5 µg/mL; against Staphylococcus aureus [3], under 0.04 µg/mL. In addition, in series [2], the pKa stood at 3.6.

As to `CO[C@@H]1[C@@H](OC(=O)c2ccc(C)[nH]2)[C@@H](O)[C@H](Oc2ccc3c(N4CCNCC4)cc(=O)oc3c2C)OC1(C)C`, the minimum inhibitory concentration (MIC) with Staphylococcus aureus [1] amounted to 5 µg/mL; in the series on Staphylococcus aureus [3], 5 µg/mL (≈ 9.23 µM). The compound also had a pKa in series [2] of 8.3. Further, half-maximal inhibition at DNA gyrase (IC50) required 231 nM.

Turning to `CO[C@@H]1[C@@H](OC(=O)c2ccc(C)[nH]2)[C@@H](O)[C@H](Oc2ccc3c(N4CCN(C)CC4)cc(=O)oc3c2C)OC1(C)C`, the figures for the minimal inhibitory concentration (MIC) with Staphylococcus aureus [1] and in the series with Staphylococcus aureus [3] were 0.3 µg/mL and 0.15 µg/mL (≈ 0.27 µM), respectively. In series [2], this compound gave a pKa of 7.3. For the same compound, at DNA gyrase, half-maximal inhibition (IC50) required 540 nM.

With `CO[C@@H]1[C@@H](OC(=O)c2ccc(C)[nH]2)[C@@H](O)[C@H](Oc2ccc3c(N4CC(C)NC(C)C4)cc(=O)oc3c2C)OC1(C)C` (some centres not stated), the MIC came to 2.5 µg/mL in the series on Staphylococcus aureus [1] and 2.5 µg/mL (≈ 4.39 µM) in the series with Staphylococcus aureus [3]. The same compound gave a pKa in series [2] of 8. Further, on DNA gyrase, the half-maximal inhibitory concentration (IC50) was 281 nM.

The values above are taken from ChEMBL document CHEMBL1134088, “Fine Tuning of physico-chemical parameters to optimise a new series of novobiocin analogues” (Bioorg Med Chem Lett, 2001).
